Source: ChEMBL document CHEMBL5352453, “Hit-to-lead optimization of a 2-aminobenzimidazole series as new candidates for chagas disease” (Eur J Med Chem, 2023)

Key:
[1] = Metabolic stability in CD1 mouse liver microsomes assessed as intrinsic clearance measured upto 60 mins by LC-MS/MS analysis; assay type: ADME; conditions: read-out: CLH
Summary of the method: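 CD1 mouse liver microsomes at 0.25 mg/mL, compound at 0.5 µM, pH 7.4, 37 °C, started with NADPH. Sampled at 0, 5, 10, 20, 30 and 60 min and quenched with acetonitrile:methanol containing tolbutamide. Measured by LC-MS/MS; CLint (k × 1000/0.25, µL/min/mg) derived by non-linear regression of % remaining over time.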

[2] = Selectivity index, ratio of CC50 for cytotoxicity against human MRC5 cells to EC50 for Trypanosoma cruzi Tulahuen CL2 amastigotes expressing beta galactosidase infected in human MRC5 cells; assay type: toxicity, cell-based; conditions: read-out: Selectivity Index
Summary of the method: (§1)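 T. cruzi Tulahuen CL2 β-galactosidase strain grown in MRC-5 cells (MEM, 5% heat-inactivated FCS, 37 °C, 5% CO2). MRC-5 cells (4 x 10^3/well) plus parasites (4 x 10^4/well) exposed 7 days to 4-fold dilutions from 64 µM down; final DMSO <1%. CPRG with Nonidet added, absorbance at 540 nm after 4 h. IC50 calculated against untreated-infected (100%) and non-infected (0%) controls. SI = MRC-5 CC50/IC50.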

Trypanosoma cruzi [3] = assay: Antitrypanosomal activity against Trypanosoma cruzi Tulahuen CL2 amastigotes expressing beta galactosidase infected in human MRC5 cells assessed as reduction in parasite burden using chlorophenol red beta-D-galactopyranoside as substrate and measured after 7 days by spectrophotometric analysis; assay type: functional, organism-based; conditions: Tulahuen CL2, MRC5, 168 h; summary of the method: as §1
[4] = Drug metabolism in S9 cells assessed as turnover; conditions: mouse
[5] = Passive permeability of the compound at 10 uM at pH 6.5 to 7.4 donor portion/acceptor portion by PAPMA assay; assay type: ADME; conditions: not told, read-out: permeability
Summary of the method: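 PAMPA on pre-coated membranes. Donor holds 10 µM compound in PBS pH 6.5; acceptor holds PBS pH 7.4. Incubated 5 h at 37 °C. Donor, acceptor and initial donor samples quenched and quantified by LC-MS/MS to calculate effective permeability (Pe). Run in triplicate.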

[6] = Cytotoxicity against mouse 3T3 cells assessed as reduction in cell viability measured after 24 hrs by colorimetric assay; assay type: toxicity, cell-based; conditions: NIH3T3 cells
[7] = Cytotoxicity against rat L6 cells assessed as reduction in cell viability measured after 24 hrs by colorimetric assay; assay type: toxicity, cell-based
[8] = Cytotoxicity against human HepG2 cells assessed as reduction in cell viability measured after 24 hrs by colorimetric assay; assay type: toxicity, cell-based
Trypanosoma cruzi [9] = assay: Antitrypanosomal activity against intracellular Trypanosoma cruzi amastigote infected mouse 3T3 cells assessed as reduction in amastigote population measured after 48 hrs
Trypanosoma cruzi [10] = assay: Antitrypanosomal activity against intracellular Trypanosoma cruzi amastigote infected primary peritoneal mouse macrophages assessed as reduction in infection rate; assay type: functional
Summary of the method: (§2)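 High-content imaging of primary mouse macrophages infected with T. cruzi. Counts both amastigotes per cell and percentage of infected cells. 96 h exposure, with maximal activity scored at 10 µM. IC50 and IC90 against intracellular amastigotes taken from the same 96 h incubation.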

[11] = Kinetic solubility of the compound at pH 2 PBS buffer measured after 24 hrs shaken by LC-MS/MS analysis; assay type: physicochemical; conditions: read-out: Kinetic_solubility
Summary of the method: (§3)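 Compounds from 10 mM DMSO stocks diluted in PBS pH 7.4 or pH 2.0 to 250 µM final, 2.5% DMSO, in duplicate. Shaken 24 ± 1 h at 200 rpm, room temperature, then centrifuged to remove precipitate. Supernatant quantified by LC-MS/MS against per-compound calibration at 1–50 µM.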

[12] = Cytotoxicity against human MRC5 cells assessed as reduction in cell viability measured after 24 hrs by colorimetric assay; assay type: toxicity, cell-based
[13] = Kinetic solubility of the compound at pH 7.4 PBS buffer measured after 24 hrs shaken by LC-MS/MS analysis; assay type: physicochemical; conditions: read-out: Kinetic_solubility; summary of the method: as §3
Trypanosoma cruzi [14] = assay: Antitrypanosomal activity against intracellular Trypanosoma cruzi amastigote infected primary peritoneal mouse macrophages assessed as reduction in amastigote population; assay type: functional; design: concentration or dose not given beside the values; summary of the method: as §2
[15] = Cytotoxicity against primary peritoneal mouse macrophages assessed as reduction in cell viability measured after 24 hrs by colorimetric assay; assay type: toxicity, cell-based, Peritoneal macrophage
Trypanosoma cruzi [16] = assay: Antitrypanosomal activity against intracellular Trypanosoma cruzi amastigote infected primary peritoneal mouse macrophages assessed as reduction in amastigote population measured after 96 hrs; assay type: functional, organism-based; summary of the method: as §2

Row | SMILES | microsomal CLint [1] [µL/min/mg] | selectivity ratio [2] | IC50 (Trypanosoma cruzi [3]) [µM] | metabolised [4] [%] | Papp at 10 µM [5] [×10⁻⁶ cm/s] | CC50 at 24 h [6] [µM] | CC50 at 24 h [7] [µM] | CC50 at 24 h [8] [µM] | IC50 (Trypanosoma cruzi [9]) [µM] | inhibition (INH) (Trypanosoma cruzi [10]) [%] | solubility kinetic at 24 h [11] [µM] | CC50 at 24 h [12] [µM] | solubility kinetic at 24 h [13] [µM] | Activity (Trypanosoma cruzi [14]) [%] | CC50 at 24 h [15] [µM] | IC50 (Trypanosoma cruzi [16]; 96 h) [µM] | IC90 (Trypanosoma cruzi [16]; time 96 hrs) [µM]
1 | CCCn1c(NC(=O)c2cccnc2)nc2cc(F)ccc21 | 164 | > 8 | 8.2 | 1.91 | – | – | – | – | – | – | – | – | – | – | – | – | –
2 | CCCn1c(NC(=O)c2ccccn2)nc2cc(F)ccc21 | 413 | 7 | 1.1 | 66.2 | – | – | – | – | – | – | – | – | – | – | – | – | –
3 | Cn1nc(C(F)(F)F)cc1C(=O)Nc1nc2ccc(C#N)cc2n1CC(F)(F)F | 28 | 34 | 0.23 | – | 2.4 | > 40 | 19 | 1.1 | 0.99 | 97 | < 1 | 8 | < 1 | 99 | 1 | 0.19 | 0.36
